IC50 and Ratio IC50 data for 19 compounds are collected here from ChEMBL document CHEMBL4385599, “Neutral sphingomyelinase 2 inhibitors based on the 4-(1H-imidazol-2-yl)-2,6-dialkoxyphenol scaffold” (Eur J Med Chem, 2019).

Bounds are passed on as bounds.

The target in experiment [1] is T1, Sphingomyelin phosphodiesterase 3 (Homo sapiens, UniProt Q9NY59).
T1 sequence (Q9NY59 whole entry): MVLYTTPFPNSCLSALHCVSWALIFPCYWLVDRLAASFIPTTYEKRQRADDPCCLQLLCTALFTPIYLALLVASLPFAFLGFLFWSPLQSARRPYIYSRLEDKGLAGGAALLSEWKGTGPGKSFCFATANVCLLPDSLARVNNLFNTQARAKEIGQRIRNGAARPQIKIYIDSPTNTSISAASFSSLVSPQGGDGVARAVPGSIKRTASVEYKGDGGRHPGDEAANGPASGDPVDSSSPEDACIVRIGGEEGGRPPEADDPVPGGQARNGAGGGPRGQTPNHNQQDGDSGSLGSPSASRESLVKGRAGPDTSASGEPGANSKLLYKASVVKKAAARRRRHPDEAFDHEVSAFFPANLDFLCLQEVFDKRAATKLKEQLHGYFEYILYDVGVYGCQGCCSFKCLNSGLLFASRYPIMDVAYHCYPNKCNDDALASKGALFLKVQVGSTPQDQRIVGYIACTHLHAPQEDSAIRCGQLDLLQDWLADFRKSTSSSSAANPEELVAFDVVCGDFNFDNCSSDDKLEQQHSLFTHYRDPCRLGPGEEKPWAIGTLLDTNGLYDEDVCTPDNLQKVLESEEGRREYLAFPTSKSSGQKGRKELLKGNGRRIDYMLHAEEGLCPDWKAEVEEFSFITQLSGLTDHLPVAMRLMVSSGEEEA
Nature of the experiment: Inhibition of human recombinant nSMase expressed in HEK293 cells using sphingomyelin as substrate by alkaline phosphatase, choline oxidase and horseradish peroxidase dependent H2O2 detection based fluorescence coupled assay. An outline of the steps:
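Fluorescence-based coupled assay with human recombinant nSMase2, alkaline phosphatase and choline oxidase; IC50 values are mean ± SD of at least three experiments.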

For experiment [2], the species on record is Homo sapiens. Kind of experiment: Selectivity index, ratio of IC50 for choline oxidase (unknown origin) to IC50 for Inhibition of human recombinant nSMase expressed in HEK293 cells. In kind it is cell-based.
The species entered for experiment [3] is Homo sapiens. Kind of experiment: Selectivity index, ratio of IC50 for alkaline phosphatase (unknown origin) to IC50 for Inhibition of human recombinant nSMase expressed in HEK293 cells. In kind it is cell-based.
A short description of experiment [4]: Selectivity index, ratio of IC50 for horseradish peroxidase to IC50 for Inhibition of human recombinant nSMase expressed in HEK293 cells. In kind it is cell-based.

With `COc1cc(-c2nc(-c3ccc(C)cc3)c[nH]2)cc(OC)c1O`, in experiment [1], the IC50 – broadly, the concentration that inhibits the measured activity by half – is 130 nM. Further, the Ratio IC50 (in the experiment listed under Homo sapiens [2]; in the experiment filed under Homo sapiens [3]; in experiment [4]) was greater than 5 throughout.
In the case of `Oc1c(Cl)cc(-c2nc(-c3ccccc3)c(-c3cccs3)[nH]2)cc1Cl`, in experiment [1], the IC50 was greater than 100000 nM. Also, the Ratio IC50 (in the experiment filed under Homo sapiens [2]; in the experiment filed under Homo sapiens [3]; in experiment [4]) was greater than 5 each time.
`COc1cc(-c2ncc(-c3ccccc3)[nH]2)cc(OC)c1O`: the Ratio IC50 (in the experiment listed under Homo sapiens [2]; in the experiment filed under Homo sapiens [3]; in experiment [4]) was greater than 5 each time.
`COc1cc(-c2ncc[nH]2)cc(OC)c1O`: the concentration for half-maximal inhibition (IC50) in experiment [1] was 420 nM. Further, the Ratio IC50 (in the experiment listed under Homo sapiens [2]; in the experiment listed under Homo sapiens [3]; in experiment [4]) was greater than 5 each time.
As to `CCCCc1[nH]c(-c2cc(OC)c(O)c(OC)c2)nc1C`, the Ratio IC50 (in the experiment listed under Homo sapiens [2]; in the experiment listed under Homo sapiens [3]; in experiment [4]) was greater than 5 throughout.
Consider `Oc1ccccc1-c1nc(-c2ccccc2)c(-c2cccs2)[nH]1`, for which, in experiment [1], the half-maximal inhibitory concentration (IC50) was greater than 100000 nM. Also, the Ratio IC50 (in the experiment filed under Homo sapiens [2]; in the experiment filed under Homo sapiens [3]; in experiment [4]) was greater than 5 in each case.
`COc1cc(-c2nc(C)c(C)[nH]2)cc(OC)c1O`: in experiment [1], the IC50 was 520 nM. Further, the Ratio IC50 (in the experiment filed under Homo sapiens [2]; in the experiment filed under Homo sapiens [3]; in experiment [4]) was less than 5 throughout.
On to `COc1cc(OC)cc(-c2nc(-c3ccccc3)c(-c3cccs3)[nH]2)c1`, for which the Ratio IC50 (in the experiment listed under Homo sapiens [2]; in the experiment listed under Homo sapiens [3]; in experiment [4]) was greater than 5 in each case.
Take `COc1cc(-c2nccs2)cc(OC)c1O`: the IC50 in experiment [1] came to 20000 nM. Also, the Ratio IC50 (in the experiment filed under Homo sapiens [2]; in the experiment listed under Homo sapiens [3]; in experiment [4]) was less than 5 throughout.
Regarding `COc1cc(-c2nc(-c3ccccc3)c(-c3cccs3)[nH]2)cc(OC)c1OC`, the IC50 in experiment [1] was greater than 100000 nM. Further, the Ratio IC50 (in the experiment listed under Homo sapiens [2]; in the experiment listed under Homo sapiens [3]; in experiment [4]) was greater than 5 in each case.
In the case of `COc1cc(-c2nc(-c3ccccc3)c(-c3cccs3)[nH]2)ccc1O`, the Ratio IC50 (in the experiment listed under Homo sapiens [2]; in the experiment listed under Homo sapiens [3]; in experiment [4]) was greater than 5 throughout.
On to `CC(C)(C)Oc1cc(-c2nc(-c3ccccc3)c(-c3cccs3)[nH]2)cc(OC(C)(C)C)c1O`, for which the IC50 in experiment [1] was found to be 520 nM. The Ratio IC50 (in the experiment listed under Homo sapiens [2]; in the experiment filed under Homo sapiens [3]; in experiment [4]) was greater than 5 in each case.
Take `Oc1c(OC2CCCC2)cc(-c2nc(-c3ccccc3)c(-c3cccs3)[nH]2)cc1OC1CCCC1`: in experiment [1], the 50% inhibitory concentration (IC50) came out at 120 nM. Further, the Ratio IC50 (in the experiment filed under Homo sapiens [2]; in the experiment listed under Homo sapiens [3]; in experiment [4]) was greater than 5 throughout.
With `COc1cc(-c2nc3c([nH]2)CCCC3)cc(OC)c1O`, in experiment [1], the IC50 is 420 nM. For the same compound, the Ratio IC50 (in the experiment listed under Homo sapiens [2]; in the experiment listed under Homo sapiens [3]; in experiment [4]) was less than 5 in each case.
On to `Oc1cccc(-c2nc(-c3ccccc3)c(-c3cccs3)[nH]2)c1`, for which the half-inhibitory concentration (IC50) in experiment [1] was greater than 100000 nM. The Ratio IC50 (in the experiment filed under Homo sapiens [2]; in the experiment listed under Homo sapiens [3]; in experiment [4]) was greater than 5 in each case.
Turning to `COc1cc(-c2nc(-c3ccco3)c(-c3ccco3)[nH]2)cc(OC)c1O`, the IC50 in experiment [1] is 40 nM. For the same compound, the Ratio IC50 (in the experiment listed under Homo sapiens [2]; in the experiment filed under Homo sapiens [3]; in experiment [4]) was greater than 5 throughout.
Turning to `COc1cc(C2=NCCN2)cc(OC)c1O`, in experiment [1], the concentration for half-maximal inhibition (IC50) was greater than 100000 nM. Further, the Ratio IC50 (in the experiment listed under Homo sapiens [2]; in the experiment filed under Homo sapiens [3]; in experiment [4]) was greater than 5 in each case.
As for `Oc1ccc(-c2nc(-c3ccccc3)c(-c3cccs3)[nH]2)cc1`, in experiment [1], the half-inhibitory concentration (IC50) was 2100 nM. Moreover, the Ratio IC50 (in the experiment filed under Homo sapiens [2]; in the experiment listed under Homo sapiens [3]; in experiment [4]) was less than 5 throughout.
For the compound `COc1cc(-c2nc(-c3cccs3)c(-c3cccs3)[nH]2)cc(OC)c1O`, the Ratio IC50 (in the experiment listed under Homo sapiens [2]; in the experiment filed under Homo sapiens [3]; in experiment [4]) was greater than 5 each time.
